Assay: Toxicity liver stage against HepG2, at 10uM
Assay type: cell-based
Parameters: test concentration 10 uM, cell line HepG2-A16-CD81EGFP
Settings: human, HepG2-A16-CD81EGFP cells; read-out: INHIBITION
Procedure, shortened: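 Uninfected HepG2-A16-CD81EGFP cells, 3 × 10^3 per well, 1536-well, plated on prespotted compound at 10 μM final, parasite-free screening media added to match infected plates; puromycin 10 μM positive, DMSO 0.5% negative; run in parallel with 48 h PbLuc assay at 37 °C, 5% CO2; viability by CellTiter-Glo luminescence, normalized to controls.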

## COCCCN(Cc1ccccn1)S(=O)(=O)N(C)C
  cytotoxicity at 10 µM: 12%

## O=C(CCc1ccc(-n2cnnn2)cc1)Nc1ccncc1
  cytotoxicity at 10 µM: -11.2%

## COC(=O)CSc1nnc2[nH]c(=O)c3c(n12)CCCC3
  cytotoxicity at 10 µM: -99.8%

## O=C(NC1CC(=O)N(C2CC2)C1)c1ccc(Cl)s1 (stereo not given)
  cytotoxicity at 10 µM: 9.05%

## Fc1cnc(N2CCCn3c(nnc3Cn3cccn3)C2)nc1
  cytotoxicity at 10 µM: 4.53%

## CCOc1ccc(CCC(=O)N2CC[C@H]3C(=O)NCCO[C@H]3C2)cc1
  cytotoxicity at 10 µM: 12.1%

## CCOC1CC2(CCN(Cc3cnn(C)c3)CC2)c2ccc(C)cc21 (stereo not given)
  cytotoxicity at 10 µM: 4.62%

## CN1C[C@@H]2CN(C(=O)C3CCOC3)C[C@@H]2C1=O (stereo not given in full)
  cytotoxicity at 10 µM: -127%

## CCCS(=O)(=O)N1C[C@@H](c2nc(C)no2)C[C@H]2OCC[C@H]21
  cytotoxicity at 10 µM: -130%

## c1cncc(CN2CCc3c(CNc4nccs4)n[nH]c3C2)c1
  cytotoxicity at 10 µM: 1.04%

## Cc1cccc(C(=O)N2CCn3cnc(COCC4CC4)c3C2)c1
  cytotoxicity at 10 µM: 14%

## NC(=O)c1c(NC(=O)CCCC(=O)O)sc2c1CCc1ccccc1-2
  cytotoxicity at 10 µM: -1.25%

## Cc1noc2nc3c(c(C(=O)/N=c4\[nH]ncs4)c12)CCC3
  cytotoxicity at 10 µM: -0.493%

## O=C(C1CC1)N1CC[C@H](O)[C@@H]1Cc1ccccc1
  cytotoxicity at 10 µM: 1.93%

## Cc1cnn(CC(=O)N2CCC(c3ccn4nccc4n3)CC2)c1
  cytotoxicity at 10 µM: 3.24%

## Cc1nc(N)cc(C2(C)CCCNC2)n1 (stereo not given)
  cytotoxicity at 10 µM: 1.36%

## CN1CCC(c2cnc(NCc3nccn3C)cn2)CC1
  cytotoxicity at 10 µM: -5.91%

## CN1CCOC(C)(C(=O)N2CCN(C3CCCC3)CC2)C1 (stereo not given)
  cytotoxicity at 10 µM: -25.8%

## Cc1ccnn1CCC(=O)N1CCC(c2cnccn2)CC1
  cytotoxicity at 10 µM: -26.1%

## Cc1ccc([C@@]2(O)CC[C@@H]3CN(S(=O)(=O)c4cn(C)nc4C)C[C@@H]32)cc1
  cytotoxicity at 10 µM: -16.2%

## O=C(CCCn1cccn1)N1C[C@@H](O)[C@H](Oc2cccc(F)c2)C1
  cytotoxicity at 10 µM: 5.75%

## Cc1ccc(S(=O)(=O)N2CCC(c3n[nH]cc3C)C2)cc1 (stereo not given)
  cytotoxicity at 10 µM: -14.3%

## CN(C)C(=O)C1CN(Cc2cccs2)CCN(S(C)(=O)=O)C1 (stereo not given)
  cytotoxicity at 10 µM: -33.1%

## COc1ccc(CN(C)[C@@H]2CN(C(=O)c3cccn3C)C[C@H]2O)cc1
  cytotoxicity at 10 µM: -21.5%

## COc1cccc(N2CCN(C(=O)c3ccc(=O)n(C)c3)CC2)c1
  cytotoxicity at 10 µM: -7.81%

## COc1ccc(OC)c(S(=O)(=O)NC(=O)C(C)OC)c1 (stereo not given)
  cytotoxicity at 10 µM: -1.2%

## COc1ccc(S(=O)(=O)NC(=O)C(C)OC)c(OC)c1 (stereo not given)
  cytotoxicity at 10 µM: -6.67%

## O=C(NCCc1nncn1C1CC1)C1(c2ccccc2)CCC1
  cytotoxicity at 10 µM: 5.36%

## Cc1ccc(CN(C)C(=O)NCC(C)(C)NS(C)(=O)=O)s1
  cytotoxicity at 10 µM: -0.422%

## COC(C)c1cccc(NCc2ccsc2)c1 (stereo not given)
  cytotoxicity at 10 µM: -4.53%

## O=C(c1ccc(-c2ccccc2)[nH]c1=O)N1CCN(C2CC2)CC1
  cytotoxicity at 10 µM: 9.8%

## CCc1cc(C)c(C(=O)N2CCCC(c3nnn[nH]3)C2)o1 (stereo not given)
  cytotoxicity at 10 µM: 1.02%

## CN1CCC(N(Cc2ccccc2)C(=O)c2ccn3cncc3c2)CC1
  cytotoxicity at 10 µM: 5.68%

## CCC(C)NC(=O)CS(=O)(=O)Cc1cc(Cl)ccc1OC (stereo not given)
  cytotoxicity at 10 µM: 10.8%

## COc1cc(NCCNC(=O)c2ccc3[nH]ccc3c2)cc(OC)c1
  cytotoxicity at 10 µM: 6.44%

## COc1cccc2c1N(CC(=O)Nc1ccc(Cl)cn1)CCC2
  cytotoxicity at 10 µM: 64.9%

## CN(C)c1cccc(C(=O)Nc2cnn(Cc3ccncc3)c2)c1
  cytotoxicity at 10 µM: -9.19%

## CCC(CNC(=O)c1ccc(C(N)=O)cc1)Oc1cccc(F)c1 (stereo not given)
  cytotoxicity at 10 µM: -39.5%

## O=C(NCc1nc(C2CC2)no1)N1CCOC(c2ccccc2)C1 (stereo not given)
  cytotoxicity at 10 µM: -45.2%

## CCCn1nnnc1CSc1nccn1C
  cytotoxicity at 10 µM: -3.39%

## CN1CCN(C(C)(C)CNC(=O)C2CCCN2S(C)(=O)=O)CC1 (stereo not given)
  cytotoxicity at 10 µM: 7.45%

## CC(CS(C)(=O)=O)N(C(=O)CCc1ccsc1)C1CC1 (stereo not given)
  cytotoxicity at 10 µM: 1.97%

## OCC1CCCCN1Cc1nc(Cc2ccccc2)no1 (stereo not given)
  cytotoxicity at 10 µM: 5.13%

## CC(C)c1ncc2c(n1)CN(Cc1ccc3c(c1)OCCO3)CC2
  cytotoxicity at 10 µM: -0.996%

## CC(=O)N1Cc2ccccc2CC1C(=O)Nc1ccc(C)cn1 (stereo not given)
  cytotoxicity at 10 µM: -0.147%

## CN(Cc1ccccn1)C(=O)c1ccc2c(c1O)OC(C)(C)C2
  cytotoxicity at 10 µM: -11.8%

## CN(Cc1ccc([S+](C)[O-])cc1)c1ccc(Cl)cn1 (stereo not given)
  cytotoxicity at 10 µM: 8.97%

## Cc1noc(C)c1C(C)C(=O)N1CCCN(C)c2ccc(Cl)cc21 (stereo not given)
  cytotoxicity at 10 µM: 3.89%

## CCOc1cccnc1C(=O)N1CCC(c2ccccc2OC)C1 (stereo not given)
  cytotoxicity at 10 µM: 7.71%

## CCc1ccc(C(=O)Nc2cc(N3CCNC3=O)ccc2Cl)o1
  cytotoxicity at 10 µM: 6.03%

## Cn1cc(NC(=O)c2cc[nH]n2)cc(Cl)c1=O
  cytotoxicity at 10 µM: -18.3%

## CN1CCN(Cc2ccccc2CNC(=O)c2ccc(Br)cc2)CC1
  cytotoxicity at 10 µM: 4.44%

## CN(C)CC(=O)N1CCc2sc(C(=O)N3CCN(C)CC3)cc21
  cytotoxicity at 10 µM: -104%

## CCN(C(=O)c1ccc2nnc(C3CCN(S(C)(=O)=O)C3)n2c1)C(C)C (stereo not given)
  cytotoxicity at 10 µM: -110%

## CC(C)c1cc(NC(CO)CO)n2nccc2n1
  cytotoxicity at 10 µM: 6.33%

## Cc1nn(C)c2nc(N3CCCCC3c3cccnc3)sc12 (stereo not given)
  cytotoxicity at 10 µM: -6.9%

## CN1CCC(N(CCc2ccccc2)C(=O)c2ccoc2)CC1
  cytotoxicity at 10 µM: -5.42%

## CN(C)C(C(=O)N1CC(c2ccccn2)C1)c1cccc(F)c1 (stereo not given)
  cytotoxicity at 10 µM: -0.95%

## Nc1nc(CNc2nccc(CCC(F)(F)F)n2)cs1
  cytotoxicity at 10 µM: -2.38%

## Cc1cc2nc(C(C)C)cc(N(C)CC3CCCN3C)n2n1 (stereo not given)
  cytotoxicity at 10 µM: 8.49%

## CC(=O)N1CCC(Oc2ccc(Cl)cc2C(=O)N2CCCO2)CC1
  cytotoxicity at 10 µM: 15.3%

## COc1ccc(CNC(=O)Cc2csc(C(C)=O)c2)cc1
  cytotoxicity at 10 µM: 4.95%

## COc1ncccc1C(=O)N1CCC(c2nc3c(C)cccc3[nH]2)CC1
  cytotoxicity at 10 µM: 11.7%

## O=C(CCc1ccco1)N1CCc2[nH]nc(COc3ccccc3)c2C1
  cytotoxicity at 10 µM: 0.86%

## COc1ccc(F)c(CN2CCCC(O)(CNCc3ncc[nH]3)C2=O)c1 (stereo not given)
  cytotoxicity at 10 µM: 5.87%

## CCC[C@H]1CN(Cc2ccc(N(C)C)nc2)C[C@@H]1NC(=O)CSC
  cytotoxicity at 10 µM: 7.78%

## Cc1ccc(Cl)cc1-n1nnnc1C1(N2CCCC2)CCCC1
  cytotoxicity at 10 µM: 1.18%

## Cc1cccc(SC2CCN(C(=O)CCCS(N)(=O)=O)CC2)c1
  cytotoxicity at 10 µM: -6.01%

## CCNC(=O)C1CCN(c2cc(-c3ccccc3)nc3ccnn23)C1 (stereo not given)
  cytotoxicity at 10 µM: -16.9%

## Cc1ncsc1C(=O)N1CCn2nc(CN3CCSCC3)cc2C1
  cytotoxicity at 10 µM: -51%

## c1ccc(CCN2CCN(c3ncnc4[nH]ccc34)CC2)cc1
  cytotoxicity at 10 µM: 5.09%

## Cc1nc(C(=O)N2CCN(c3ncccn3)[C@@H]3CS(=O)(=O)C[C@@H]32)cs1
  cytotoxicity at 10 µM: 6.12%

## OC1(CN2CCCC2)COCCN(c2noc(-c3ccccc3)n2)C1 (stereo not given)
  cytotoxicity at 10 µM: 0.726%

## CCn1nccc1S(=O)(=O)N1CCC2(CCCN(C(C)C)C2=O)C1 (stereo not given)
  cytotoxicity at 10 µM: -10.9%

## Cc1ccccc1N1CCN(C(=O)c2ncc(F)cc2F)C(C)C1 (stereo not given)
  cytotoxicity at 10 µM: 11.4%

## COc1ccc(N2CCC(N3C[C@H](NC(C)=O)[C@@H](C(C)C)C3)CC2)cc1
  cytotoxicity at 10 µM: -9.92%

## COc1ccccc1-n1cc(C(=O)NCCn2nc(C)nc2C)cn1
  cytotoxicity at 10 µM: 9.27%

## CS(=O)(=O)c1ccc(CN2CCCCC2c2ccc(F)cc2)cc1 (stereo not given)
  cytotoxicity at 10 µM: 6.04%

## Cc1cc(NC(C)Cn2cccn2)n2nccc2n1 (stereo not given)
  cytotoxicity at 10 µM: 1.99%

## CCN1CCN(S(=O)(=O)c2cnc(NC(C)=O)s2)CC1
  cytotoxicity at 10 µM: 1.37%

## CCOc1ccc(-c2cc(CCN)ccc2OC)cc1
  cytotoxicity at 10 µM: 1.63%

## Cn1ccnc1C(NCc1ccccc1)c1ccc(F)cc1 (stereo not given)
  cytotoxicity at 10 µM: 0.573%

## CC(C)(C)c1nnc(CN2CCCC2Cn2cncn2)o1 (stereo not given)
  cytotoxicity at 10 µM: -4.04%

## Cc1cnc(CN2CCOC(Cn3nc(C)cc3C)C2)cn1 (stereo not given)
  cytotoxicity at 10 µM: -2.81%

## CN(Cc1csc(-c2cnn(C)c2)n1)CC1CCN(CCO)CC1
  cytotoxicity at 10 µM: 7.77%

## c1ccc(Cn2cc(CNCC3CCCN3c3cccnn3)cn2)cc1 (stereo not given)
  cytotoxicity at 10 µM: -4.03%

## CCN1CCOC(CNCc2ccccn2)C1 (stereo not given)
  cytotoxicity at 10 µM: -9.09%

## CN(Cc1ccsc1)C(=O)c1cc2c([nH]c1=O)CCCC2=O
  cytotoxicity at 10 µM: -6.88%

## Cc1nc(N2CCN(C(=O)c3ccc(O)cc3)CC2)c2cnn(C)c2n1
  cytotoxicity at 10 µM: -4.91%

## Cc1cc(C)cc(OCC(=O)NC2CCN(S(C)(=O)=O)CC2)c1
  cytotoxicity at 10 µM: -5.72%

## Cc1ccsc1CNC(=O)Cc1c(C)nc2c(c1C)c(=O)[nH]n2C
  cytotoxicity at 10 µM: -0.168%

## CN(C)Cc1cnc(C2CCN(C(=O)c3ccccc3F)C2)[nH]1 (stereo not given)
  cytotoxicity at 10 µM: 0.578%

## O=S(=O)(C1CC1)N1CC[C@@H]2[C@@H]1CCN2Cc1cccs1
  cytotoxicity at 10 µM: 5.77%

## CS(=O)(=O)N1C[C@H]2CCC[C@@]2(COc2ccccn2)C1
  cytotoxicity at 10 µM: 1.13%

## CS(=O)(=O)NCc1cnc2n1CCN(Cc1ccoc1)CC2
  cytotoxicity at 10 µM: -4.1%

## CN(C)CCO[C@H]1CN(Cc2ccc3c(c2)OCO3)[C@@H]2COC[C@H]12
  cytotoxicity at 10 µM: -5.5%

## CN(Cc1ccccn1)C1CC2(CCN(Cc3cccnc3)CC2)C1
  cytotoxicity at 10 µM: 0.925%

## CO[C@H]1CN(Cc2ccc(C)o2)[C@@H]2CCCO[C@H]12
  cytotoxicity at 10 µM: -144%

## COCc1nnc2n1CCN(Cc1ccoc1)C2
  cytotoxicity at 10 µM: -2.56%

## COCC(=O)N1CCC2(CC1)COC(COCc1ccccn1)C2 (stereo not given)
  cytotoxicity at 10 µM: -128%

## CC(C)Nc1nc2c(cc1C(=O)NCC1CC1)CCNCC2
  cytotoxicity at 10 µM: -5.42%

## CN(C)CCN1CCC2(CCCN(C(=O)C3CCC3)C2)CC1
  cytotoxicity at 10 µM: 4.38%

## Cn1cc(CN2C[C@@H]3COC[C@]3(COCC3CC3)C2)cn1
  cytotoxicity at 10 µM: -112%

## O=C(Cc1ccccn1)N1CCN2C[C@H](Oc3cccc(F)c3)C[C@H]2C1
  cytotoxicity at 10 µM: 3.94%

## OCCN1CCC2(CC1)CC(NCc1ccccn1)c1ccccc1O2 (stereo not given)
  cytotoxicity at 10 µM: 0.98%

## Cn1ccnc1CN1CCC2(CC1)CN(Cc1ccccc1)C(=O)CO2
  cytotoxicity at 10 µM: -3.99%

## COc1cccc(-c2cc(C3=NC(=CN4CCN(C)CC4)NO3)[nH]n2)c1
  cytotoxicity at 10 µM: -7.54%

## OCC1N(Cc2ccco2)C2CCC1(O)CC2 (stereo not given)
  cytotoxicity at 10 µM: 3.1%

## O=C1[C@@H]2CC[C@@H](CN(C3CCOCC3)C2)N1Cc1cscn1
  cytotoxicity at 10 µM: -7.15%

## Cn1c(=NC(=O)CSCC(=O)Nc2nccs2)sc2ccccc21
  cytotoxicity at 10 µM: -1.81%

Source: ChEMBL document CHEMBL4513216, “Probing the Open Global Health Chemical Diversity Library for Multistage-Active Starting Points for Next-Generation Antimalarials” (ACS Infect Dis, 2020)
